The text below walks through data of publication PMC4545412 (Planta medica, 2015).

pIC50: −log10 of the molar value. Where two headings read alike, the source gives them in different places. Bounds are passed on as bounds.

Data set [1] relates to Plasmodium falciparum Dd2. The data set is described as follows: Antimalarial bioassay, 72 h parasite growth assay. As to conditions: DD2, read-out: P. falciparum IC50. It is filed as cell-based. Put shortly: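 72 h growth assay of test compounds on the drug-resistant Dd2 strain of Plasmodium falciparum, following an earlier protocol with minor modifications. Artemisinin was the positive control.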

The next data set concerns the target NF-κB p65 subunit (Homo sapiens, UniProt Q04206). The data set is described as follows: Enzyme-based ELISA NF-κB. It is filed as biochemical. A general note: An ELISA detects its analyte on a solid surface through an enzyme-linked reagent.
Data set [2] relates to human colon cancer (HT-29) cell line. The experiment in a line: Cytotoxicity assay against HT-29 human colon cancer cells. As to conditions: for HT-29 ED50: HT-29 human colon cancer cells, > 20 µM considered inactive.
The test system is the same in data set [3].
Data set [4] has as its system Candida albicans (ATCC 18804). The experiment in a line: Antifungal bioassay, growth of the pathogenic yeast. It is filed as cell-based. Particulars: ATCC18804, read-out: growth inhibition of C. albicans cells.
In a further data set the test system is P. falciparum strain 3D7. As to conditions: read-out: IC50, in vitro antimalarial activity; cited from earlier work.
Another data set deals with Plasmodium falciparum. Particulars: cited from earlier work.
[5] abbreviates: read-out: NF-κB (p65) IC50, enzyme-based ELISA, > 20 µM considered inactive.

What is called pIC50 is the negative decadic logarithm of the IC50, by convention in mol/L. By inhibition is commonly meant the share of the control response that was lost under treatment.

Sequence of NF-κB p65 subunit (Q04206 whole entry): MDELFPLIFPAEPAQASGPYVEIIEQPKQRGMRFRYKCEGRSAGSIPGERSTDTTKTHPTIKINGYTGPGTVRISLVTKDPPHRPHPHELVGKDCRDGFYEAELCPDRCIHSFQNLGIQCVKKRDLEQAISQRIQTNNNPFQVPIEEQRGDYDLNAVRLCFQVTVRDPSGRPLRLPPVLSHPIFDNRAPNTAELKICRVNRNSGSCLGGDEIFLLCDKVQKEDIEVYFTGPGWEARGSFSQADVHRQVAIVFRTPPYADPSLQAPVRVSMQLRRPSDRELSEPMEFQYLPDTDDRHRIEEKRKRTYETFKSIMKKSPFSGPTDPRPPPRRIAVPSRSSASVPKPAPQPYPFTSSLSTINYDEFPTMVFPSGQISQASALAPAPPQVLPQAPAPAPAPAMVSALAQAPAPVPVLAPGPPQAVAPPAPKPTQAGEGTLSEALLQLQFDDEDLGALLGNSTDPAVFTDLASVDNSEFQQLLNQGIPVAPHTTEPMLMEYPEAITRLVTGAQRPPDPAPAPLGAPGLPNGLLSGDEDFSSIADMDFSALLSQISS

In the case of `C[C@@H]1CC[C@H]2[C@@H](C)C(=O)O[C@@H]3O[C@@]4(C)CC[C@@H]1[C@]32OO4` [Artemisinin, reference compound], the pIC50 in data set [1] is 9.15.
Take `C=C(C)C1CCC2(CO)CCC3(C)C(CCC4C5(C)CCC(OC(=O)/C=C/c6ccc(O)cc6)C(C)(CO)C5CCC43C)C12` (stereo not drawn) [Compound 1, 3-O-(E)-p-coumaroyl-23-hydroxybetulin]: the pIC50 on NF-κB p65 subunit (setting [5]) was less than 4.70. Moreover, in data set [2], the “HT-29 ED50” value is more than 20 µM.
Turning to `C=C(C)C1CCC2(CO)CCC3(C)C(CCC4C5(C)CCC(OC(=O)/C=C/c6ccc(O)cc6)C(C)(CO)C5CCC43C)C12` (stereo not drawn) [Compound 2, 3-O-(E)-p-coumaroyl-23-hydroxy-3-epi-betulin], the pIC50 at NF-κB p65 subunit (setting [5]) was less than 4.70. In data set [2] (HT-29 cells), the “cytotoxic effect against HT-29 cells (in words)” value is given as “marginal cytotoxic effects”. Further, in data set [2], the “HT-29 ED50” value was found to be 13.2 µM.
Take `C=C(C)C1CCC2(CO)CCC3(C)C(CCC4C5(C)CCC(OC(=O)/C=C\c6ccc(O)cc6)C(C)(CO)C5CCC43C)C12` (stereo not drawn) [Compound 3, 3-O-(Z)-p-coumaroyl-23-hydroxy-3-epi-betulin]: at NF-κB p65 subunit (setting [5]), the pIC50 was less than 4.70. The “HT-29 ED50” value in data set [2] was 3.3 µM.
The like results for `C=C(C)C1CCC2(CO)CCC3(C)C(CCC4C5(C)CCC(O)C(C)(COC(=O)/C=C/c6ccc(O)cc6)C5CCC43C)C12` (stereo not drawn) [Compound 4, 23-O-(E)-p-coumaroyl-23-hydroxybetulin] were, in that order, less than 4.70 and more than 20 µM.
For the compound `C=C(C)C1CCC2(CO)CCC3(C)C(CCC4C5(C)CCC(O)C(C)(COC(=O)/C=C\c6ccc(O)cc6)C5CCC43C)C12` (stereo not drawn) [Compound 5, 23-O-(Z)-p-coumaroyl-23-hydroxybetulin], the “cytotoxic effect against HT-29 cells (in words)” value in data set [3] is reported as “marginal cytotoxic effects”. Besides, at NF-κB p65 subunit (setting [5]), the pIC50 was less than 4.70. Further, the “HT-29 ED50” value in data set [2] was 18.4 µM.
As to `C=C(C)[C@@H]1CC[C@]2(CO)CC[C@]3(C)[C@H](CC[C@@H]4[C@@]5(C)CC[C@H](O)C(C)(C)[C@@H]5CC[C@]43C)[C@@H]12` [Compound 6, betulin], the values for the pIC50 (at NF-κB p65 subunit; in data set [1]) were less than 4.70 and less than 5.00, respectively. Also, in data set [2], the “HT-29 ED50” value is on record as more than 20 µM.
Consider `C=C(C)[C@@H]1CC[C@]2(COC(C)=O)CC[C@]3(C)[C@H](CC[C@@H]4[C@@]5(C)CC[C@H](OC(C)=O)C(C)(C)[C@@H]5CC[C@]43C)[C@@H]12` [Compound 8, 3,28-O-diacetylbetulin], for which the pIC50 at NF-κB p65 subunit (setting [5]) was less than 4.70. Besides, in data set [2], the “HT-29 ED50” value is listed as more than 20 µM.
In the same order, the values of `C=C(C)[C@@H]1CC[C@]2(CO)CC[C@]3(C)[C@H](CC[C@@H]4[C@@]5(C)CC[C@H](O)[C@@](C)(CO)[C@@H]5CC[C@]43C)[C@@H]12` [Compound 9, 23-hydroxybetulin] are 5.40 and more than 20 µM.
Consider `CC(=O)O[C@H]1C(=O)[C@@]2(C)[C@H]([C@H](OC(=O)c3ccccc3)[C@]3(O)C[C@H](OC(=O)[C@H](O)[C@@H](NC(=O)c4ccccc4)c4ccccc4)C(C)=C1C3(C)C)[C@]1(OC(C)=O)CO[C@@H]1C[C@@H]2O` [Paclitaxel, reference compound], for which the “HT-29 ED50” value in data set [2] is given as 0.001 µM.
For the compound `C[C@@H]1[C@H](O)[C@@H](C)/C=C/C=C/C=C/C=C/C=C/C=C/C=C/[C@H](O[C@@H]2O[C@H](C)[C@@H](O)[C@H](N)[C@@H]2O)C[C@@H]2O[C@](O)(C[C@@H](O)C[C@@H](O)[C@H](O)CC[C@@H](O)C[C@@H](O)CC(=O)O[C@H]1C)C[C@H](O)[C@H]2C(=O)O` [amphotericin B], the inhibition at 200 µg/mL in data set [4] was 100%.
With `C=C(C)[C@@H]1CC[C@]2(C(=O)OC)CC[C@]3(C)[C@H](CC[C@@H]4[C@@]5(C)CC[C@H](O)C(C)(C)[C@@H]5CC[C@]43C)[C@@H]12` [its methylate], the pIC50 with P. falciparum strain 3D7 was 5.15.
For “N-3-benzoyldihydrocyclomicrophylline F [Compound 7]”, the pIC50 on NF-κB p65 subunit (setting [5]) is less than 4.70. Besides, the “HT-29 ED50” value in data set [2] worked out at 1.9 µM.
Regarding O-tigloylcyclovirobuxeine-B, in the data set with Plasmodium falciparum, the “IC50, in vitro antiplasmodial activity” value is 0.46 µg/mL. The pIC50 in the data set on Plasmodium falciparum (read-out: IC50, in vitro antiplasmodial activity) was 6.04.
